Source: PubChem
Hits are enriched below; roughly 9.2% of the tested compounds scored in any of these assays.
L major viab: reduces viability of Leishmania major promastigotes; resazurin fluorescence viability; AID 1063; inhibition, % at 10 µM; 200,000 compounds, 9% hits; in the data active = inhibition above about 50%;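 also: promastigotes grown with compound for 44 hours at 28 °C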
bCat KO growth: beta-catenin-lacking colon tumor cell growth suppression | viability, % at 10 µM | HCT116 beta-catenin knockout viability, CellTiter-Glo, 60 h; stronger effect = lower value | 140,000 compounds, 1.5% hits;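 active = viability at or under a set limit, the compound median less 4 SD, cut at about 6% in these data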
HCT116 PTEN-null: PTEN-deleted cell growth suppression. HCT116 PTEN-null viability, CellTiter-Glo, 60 h; stronger effect = lower value. viability, % at 10 µM. 140,000 compounds, 1.2% hits;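 active = viability at or below a set limit, 4 SD under the median of all tested compounds, cut at about 3.7% in these data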;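 also: PTEN knockout HCT116 line with beta catenin targeted HCT116 as companion control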
Autophagy HCS: modulators of autophagy; MEF GFP-LC3 puncta imaging; test concentration mostly 10 µM; calls only at 10 µM (by protocol); 190,000 compounds, 0.98% hits;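 active = percentage of spot-positive cells more than 3 SD above its plate mean, without a fluorescence outlier flag or 80% toxicity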
Dynein transport: blocks dynein driven cargo transport along microtubules | 3617.4 mouse cells, GR-EGFP nuclear translocation imaging; test concentration mostly 20 µM; stimulated with dexamethasone, 1 µM; stronger effect = lower value | z-score, hits read low | 220,000 compounds, 0.47% hits | AID 1381;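 active = plate z-score of nuclear minus cytoplasmic receptor signal below a set negative limit, without overly bright fluorescence or cell loss, cut at about -3.5 in these data, passing the limit was not always enough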;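 also: z-score of nuclear minus cytoplasmic ring GR-EGFP intensity difference per well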
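medium = tetracycline-free induction medium containing charcoal-stripped FBS | probe or stimulus = dexamethasone, 1.0 µM final | timing = 48 h induction, then 1 h compound, then 30 min agonist, 37 °C | detection = automated 10x imaging of fixed Hoechst-stained cells | read-out basis = nuclear versus cytoplasmic GR-EGFP signal, averaged per well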
Numbers stand for hits; n = inactive; x = no result shown; + = active, no number.

SMILES | L major viab | bCat KO growth | HCT116 PTEN-null | Autophagy HCS | Dynein transport
CC(C)NC(=S)N1CCN(c2ncccn2)CC1 | n | n | n | n | n
COc1ccc(-c2cc(C(F)(F)F)nc(N3CCN(C)CC3)n2)cc1OC | 84.8 | n | n | n | n
O=C(NCCc1cn2ccccc2n1)c1cc(COc2c(F)cccc2F)on1 | 52 | x | x | n | n
C=CCn1c(SCC(=O)NCc2ccccc2)nnc1C1CCCCC1 | 78 | n | n | n | n
Cc1nnsc1C(=O)N/N=C/c1ccc(OC(F)(F)F)cc1 | n | x | x | n | n
Cc1cccc(N2CCN(C(=O)CCCn3c(=S)[nH]c4cc5c(cc4c3=O)OCO5)CC2)c1C | 64 | n | n | n | n
O=C(CCNC(=O)c1ccccc1Cl)Nc1nc(-c2ccc3ccccc3c2)cs1 | 80 | n | n | n | n
CC(=O)N/N=C/c1cc(C(C)(C)C)cc(/C=N/NC(C)=O)c1O | n | x | x | n | n
Fc1ccc(-c2cc3nc(-c4ccccc4)cc(N4CCN(CCN5CCOCC5)CC4)n3n2)cc1 | 77 | 1.7 | 1.6 | n | n
COC(=O)c1nn(-c2nc(-c3cccc(OC)c3)cc(C(F)(F)F)n2)cc1[N+](=O)[O-] | 90 | x | x | n | n
COc1cc(C(C(=O)NC(C)(C)C)N(Cc2ccccc2)C(=O)c2cnccn2)cc(OC)c1OC (centres undefined) | n | n | n | n | n
O=C(CCN1CCCC1Cc1ccccc1)c1ccc2c(c1)OCCO2 (centres undefined) | 100 | n | n | n | n
NC(=O)NC(=O)COC(=O)CNS(=O)(=O)c1ccc(F)c(F)c1F | x | x | x | x | n
O=C(CCCn1c(=O)oc2ccccc21)N1CCc2ccccc2C1 | n | n | n | + | n
CCOC(=O)C1=C(C(F)(F)F)Nc2ncnn2C1c1cc(OC)ccc1OC (centres undefined) | n | n | n | n | n
CCOC(=O)N1CCC(NC(=O)c2csc3c2CCCC3)CC1 | n | n | n | n | n
CCN1CCN(C(=O)c2ccccc2N(Cc2ccccc2)S(=O)(=O)c2ccc(C)cc2)CC1 | 98.0 | n | n | n | n
Cc1ccc2cc(C(c3nnnn3CC3CCCO3)N3CCc4ccccc4C3)c(=O)[nH]c2c1 (centres undefined) | 93.1 | n | n | n | n
CCN(CC)S(=O)(=O)c1cccc(NC(=S)NC(=O)/C=C/c2ccc(S(=O)(=O)N3CCOCC3)cc2)c1 | 80 | n | n | n | n
COc1ccc(CCN2C(=O)CC(N3CCN(S(=O)(=O)c4ccccc4)CC3)C2=O)cc1 (centres undefined) | 63 | n | n | n | n
COc1cccc(C(C(=O)NC2CCCC2)N(CC2CCCO2)C(=O)Cc2cccs2)c1 (centres undefined) | n | x | x | n | n
CCOC(=O)N1CCN(CC(O)COC(CC)c2ccccc2)CC1 (centres undefined) | 91.5 | n | n | n | n
CCN(CC)S(=O)(=O)c1cc(NC(=O)COC(=O)c2sc3ccccc3c2Cl)ccc1C | 50 | n | n | n | n
COc1ccc(S(=O)(=O)N2CCCC2)cc1C(C)C | n | x | x | n | n
Cc1ccsc1/C=N/NC(=O)CNC(=O)c1ccc(S(=O)(=O)N(C)C)cc1 | 51.5 | x | x | n | n
SMILES | L major viab | bCat KO growth | HCT116 PTEN-null | Autophagy HCS | Dynein transport
Cc1cc(S(=O)(=O)NCCCN2CCOCC2)ccc1F | 91 | n | n | n | n
COc1ccc(Nc2ccnc3ccccc23)cc1 | 101 | n | n | n | n
Cc1cnc(NC(=O)c2cc3c(C)nn(Cc4ccccc4Cl)c3s2)s1 | 60.1 | n | n | n | n
CCC(=O)Nc1ccc(Cl)c(NC(=S)NC(C)=O)c1 | n | x | x | n | n
O=C(CSC1CC(=O)N(c2ccc(C(=O)O)cc2)C1=O)Nc1ccc(Cl)cc1 (centres undefined) | n | x | x | n | n
CC(C)(C)Nc1nc(OCC#N)nc(N2CCCCC2)n1 | n | x | x | n | n
O=C(CN1C(=O)NC(Cc2c[nH]c3ccccc23)C1=O)Nc1cccc(S(=O)(=O)N2CCCC2)c1 (centres undefined) | n | x | x | n | n
Cc1ccc(N2C(=O)c3ccccc3C2C(=O)c2ccc(C)c(C)c2O)cc1 (centres undefined) | x | x | x | x | n
COc1cccc(-c2nc(NCC3CCCO3)c3ccccc3n2)c1O (centres undefined) | n | n | n | + | n
Cc1ccc(CN2CCN(C3CSCCSC3)CC2CCO)cc1 (centres undefined) | n | x | x | n | n
COc1cccc2[nH]c3c(N4CCC(C(N)=O)CC4)ncnc3c12 | n | n | n | n | n
O=C(Nc1nc(=O)n(C(=O)c2cccc(C(F)(F)F)c2)s1)c1ccccc1 | x | x | x | x | n
O=C(/C=C(/c1ccc(Cl)cc1)n1cncn1)c1ccccc1 | 94 | n | n | n | n
CC(C)COc1ncnc2c1sc1nc3c(cc12)COC(C)(C)C3 | x | x | x | x | n
C=CCn1c(O)c(N=NC(=O)c2ccc3c(c2)OCO3)c2ccccc21 | n | n | n | n | n
CCN(CC)c1ccc(/C=N/N2CCN(Cc3ccccc3)CC2)cc1 | n | x | x | n | n
CCC(C)/C(C)=N/NC(=O)c1ccccc1OCCOc1ccccc1 (centres undefined) | n | x | x | n | n
Cc1cc([N+](=O)[O-])nn1CC(=O)NCc1cccs1 | n | n | n | n | n
COc1ccc(/C=N/Nc2nnc(Cc3ccc(OC)c(OC)c3)c(=O)[nH]2)cc1OC | 81 | n | n | n | n
C=CCN1C2CCCC1CC(NC(=O)Nc1cccc(C(C)=O)c1)C2 (centres undefined) | n | n | n | n | n
Cc1cc(C(=O)OCC(=O)NCc2ccco2)c(C)o1 | n | x | x | n | n
COc1ccc(NS(=O)(=O)c2cccc(NC(=O)c3cnccn3)c2)cc1Br | 100 | x | x | n | n
OCCN1CCN(c2cc(-c3ccccc3)c3ccccc3n2)CC1 | 69 | n | n | n | n
O=C(CSc1n[nH]c(-c2ccccc2)n1)Nc1ncccn1 | n | x | x | n | n
O=C(O)CCC(=O)Nc1ccc(/C=C/C(=O)C2CC2)cc1 | n | x | x | n | n
SMILES | L major viab | bCat KO growth | HCT116 PTEN-null | Autophagy HCS | Dynein transport
CCc1nc(CN2CCCC(C(=O)c3ccc4c5c(cccc35)CC4)C2)c(C)[nH]1 (centres undefined) | 99.0 | x | x | + | n
CS(=O)(=O)c1ccc(C(=O)N2CCN(Cc3ccccc3)CC2)cc1 | n | x | x | n | n
COc1cccc(/C(O)=C/c2nc3ccc(C(=O)NCCc4cccc(C)c4)cc3[nH]c2=O)c1 | n | n | n | + | n
Cc1ccc(C(=O)CC(=O)COc2ccc(Cl)cc2)cc1 | 66 | n | n | n | n
COc1ccc(/C=C\c2cc(OC)c(OC)cc2CC[N+](C)(C)C)cc1OC | n | x | x | n | n
COc1ccc(NC(=O)Nc2ccccc2OC)cc1 | n | n | n | n | n
COc1c2ccoc2nc2c(OC)c(OCC(OC(C)=O)C(C)(C)O)ccc12 (centres undefined) | n | x | x | n | n
O=[N+]([O-])c1nn(-c2ccc3c(c2)OCCO3)n(O)c1=NC1CCCCC1 | 70.1 | n | n | n | n
O=C(O)COCC(=O)N1CCN(C2c3ccccc3-c3ccccc32)CC1 | x | x | x | x | n
COc1ccc(CNC(=O)c2noc(C(C)C)c2[N+](=O)[O-])cc1 | 54 | n | n | n | n
O=C1c2ccccc2-c2n[nH]c(=O)c3ccc(N4CCCCC4)c1c23 | n | x | x | n | n
